Laboratory results reported in ChEMBL document CHEMBL4000155, “Synthesis and Antileukemic Activities of Piperlongumine and HDAC Inhibitor Hybrids against Acute Myeloid Leukemia Cells” (J Med Chem, 2016).
Active and inactive are the calls of the source. The rule behind the calls is not given here.

How the values were obtained:
U-937 [1] = assay: Induction of apoptosis in p53 null human U937 cells assessed as caspase 3 cleavage at 2 uM after 24 hrs in presence of SAHA by Western blot analysis; type: functional, cell-based
Procedure, shortened: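 U937 cells exposed for 24 h. Lysates with protease/phosphatase inhibitors were separated by SDS-PAGE, transferred to PVDF and probed for PARP and cleaved caspase-3, with β-actin as loading control.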

HL-60 = assay: Antiproliferative activity against human HL60 cells after 72 hrs in presence of SAHA by MTT assay; type: functional, cell-based; conditions: HL-60, 72 h
Procedure, shortened: (§1)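 AML cell lines grown in RPMI 1640 with 10% FBS (20% for MOLM-13), 2 mM L-glutamine and penicillin/streptomycin at 37 °C, 5% CO2. Ara-C-resistant HL-60 and CMK sublines came from stepwise cytarabine selection and were kept in 600 nM or 300 nM cytarabine respectively. Cells were treated 72 h. MTT 0.05 mg/mL, 3 h at 37 °C, DMSO solubilization, absorbance at 570 nm. IC50 given ± SEM.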

CMK = assay: Antiproliferative activity against Ara-C resistant human CMK cells after 72 hrs in presence of SAHA by MTT assay; type: functional, cell-based; procedure, shortened: as §1
[2] = biological target: T1, Protein deacetylase HDAC6 (Homo sapiens) (UniProt Q9UBN7); assay: Effect on SAHA-induced HDAC6 inhibition in p53 null human U937 cells assessed as hyper acetylation of alpha tubulin at 1 uM after 4 hrs by Western blot analysis; type: cell-based
T1 sequence (whole entry): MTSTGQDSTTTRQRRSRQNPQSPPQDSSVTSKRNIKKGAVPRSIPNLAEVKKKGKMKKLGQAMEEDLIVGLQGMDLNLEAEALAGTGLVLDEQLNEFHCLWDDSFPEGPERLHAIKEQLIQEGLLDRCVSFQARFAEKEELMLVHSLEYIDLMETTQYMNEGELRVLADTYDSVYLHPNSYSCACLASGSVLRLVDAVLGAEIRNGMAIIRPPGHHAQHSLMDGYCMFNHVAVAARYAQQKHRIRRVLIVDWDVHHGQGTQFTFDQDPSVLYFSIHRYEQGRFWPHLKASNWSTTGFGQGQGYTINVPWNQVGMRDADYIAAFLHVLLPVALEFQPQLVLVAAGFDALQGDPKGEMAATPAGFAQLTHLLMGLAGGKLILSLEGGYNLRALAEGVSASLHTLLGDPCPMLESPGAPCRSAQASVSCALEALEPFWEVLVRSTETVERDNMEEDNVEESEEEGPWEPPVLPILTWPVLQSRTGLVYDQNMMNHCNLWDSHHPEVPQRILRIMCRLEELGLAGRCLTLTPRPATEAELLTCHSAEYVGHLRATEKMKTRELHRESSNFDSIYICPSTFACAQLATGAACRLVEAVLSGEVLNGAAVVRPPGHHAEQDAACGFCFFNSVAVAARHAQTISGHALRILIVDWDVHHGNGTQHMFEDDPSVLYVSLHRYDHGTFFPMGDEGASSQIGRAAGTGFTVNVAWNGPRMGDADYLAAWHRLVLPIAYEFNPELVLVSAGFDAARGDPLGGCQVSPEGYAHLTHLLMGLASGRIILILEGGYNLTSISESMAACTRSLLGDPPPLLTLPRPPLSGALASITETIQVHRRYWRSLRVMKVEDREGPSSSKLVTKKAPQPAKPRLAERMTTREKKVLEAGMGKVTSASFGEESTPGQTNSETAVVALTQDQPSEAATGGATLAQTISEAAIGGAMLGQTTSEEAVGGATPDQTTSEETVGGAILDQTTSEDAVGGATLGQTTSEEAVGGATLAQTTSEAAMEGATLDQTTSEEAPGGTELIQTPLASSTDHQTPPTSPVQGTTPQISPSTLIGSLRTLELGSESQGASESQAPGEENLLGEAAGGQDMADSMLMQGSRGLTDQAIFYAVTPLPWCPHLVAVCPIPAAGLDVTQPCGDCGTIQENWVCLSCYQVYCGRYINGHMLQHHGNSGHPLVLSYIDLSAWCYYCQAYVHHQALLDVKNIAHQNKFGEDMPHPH
Procedure, shortened: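 U937 cells treated at 1 μM for 4 h. Whole-cell lysates run on SDS-PAGE, transferred to PVDF and immunoblotted for acetyl-histone H4, histone H4, acetyl-α-tubulin and β-actin.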

U-937 [3] = assay: Effect on SAHA-induced DNA damage in p53 null human U937 cells assessed as decrease in Rad51 expression level by measuring ratio of Rad51 to beta-actin level at 2 uM after 24 hrs by Western blot analysis relative to control; type: functional
Procedure, shortened: (§2)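 U937 cells treated 24 h, alone or PL+SAHA. Whole-cell lysates (protease/phosphatase inhibitors) immunoblotted for γH2AX, CHK1, RAD51, Bim and XIAP. Band densitometry normalised to β-actin, then expressed as fold change relative to the untreated control.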

U-937 [4] = assay: Effect on SAHA-induced apoptosis in p53 null human U937 cells assessed as increase in Bim EL expression level by measuring ratio of Bim EL to beta-actin level at 2 uM after 24 hrs by Western blot analysis relative to control; type: functional; procedure, shortened: as §2
U-937 [5] = assay: Induction of apoptosis in p53 null human U937 cells at 2 uM after 24 hrs by annexin V-FITC/PI staining based flow cytometry; type: functional
Procedure, shortened: (§3)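 Human U937 AML cells (p53 null) in RPMI 1640 with 10% FBS, 2 mM L-glutamine, penicillin/streptomycin, 37 °C, 5% CO2. Exposed 24 h to compound alone or with SAHA; vehicle DMSO < 0.1% v/v. Annexin V-FITC/PI staining and flow cytometry, reported as % Annexin V+ cells. Three independent experiments in triplicate; one representative shown. EC50 taken as concentration giving 50% Annexin V+ cells versus vehicle.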

U-937 [6] = assay: Induction of apoptosis in p53 null human U937 cells at 4 uM after 24 hrs by annexin V-FITC/PI staining based flow cytometry; type: functional; procedure, shortened: as §3
MOLM-13 = assay: Induction of apoptosis in human MOLM13 cells harboring wild type p53/FLT3-ITD mutant at 2 uM after 24 hrs by annexin V-FITC/PI staining based flow cytometry; type: functional
Procedure, shortened: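 Cells treated 24 h, single agents or SAHA+PL at 1:1 (each drug at the stated concentration). Annexin V-FITC/PI kit staining, then flow cytometry, reported as % Annexin V+ cells. Three independent experiments in triplicate, with data from one representative experiment. DMSO <0.1% vehicle control.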

U-937 [7] = assay: Cytotoxicity against p53 null human U937 cells assessed as decrease in cell viability at 0.5 to 5 uM after 24 hrs by MTT assay; type: functional, cell-based
Procedure, shortened: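 MCF-10A (DMEM/F12, 5% horse serum, hydrocortisone, cholera toxin, insulin, EGF) and U937 (RPMI 1640, 10% FBS) were exposed to 0.5–5 μM, alone or PL+SAHA 1:1, for 24 h. MTT 0.05 mg/mL, 3 h at 37 °C, DMSO solubilization, A570. Viability given as mean ± SD of four to six independent experiments. DMSO <0.1% vehicle control.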

[8] = Stability of the compound in human U937 cell lysate at 50 uM incubated for 1.5 hrs in presence of GSH by HPLC analysis; type: ADME, cell-based; conditions: u-937, 1.5 h

Structure (SMILES): COc1cc(/C=C/C(=O)N2CCC=CC2=O)cc(OC)c1OC [PIPLARTINE]
- Activity (U-937 [1]): Active
- IC50 (HL-60): 529 nM
- IC50 (CMK): 422 nM
- Activity [2]: inactive
- Ratio (U-937 [3]): 0.9
- Ratio (U-937 [4]): 1.8

Structure (SMILES): COc1cc(/C=C/C(=O)N2CCC=CC2=O)cc(OC)c1OCCCCCCC(=O)NO
- Activity (U-937 [5]): 56.9%
- Activity (U-937 [6]): 88.5%
- Activity (MOLM-13): 65.9%
- Activity (U-937 [7]): Active
- Stability [8]: Unstable
